From ChEMBL document CHEMBL2321753, “Synthesis and biological evaluation of radioiodinated quinacrine-based derivatives for SPECT imaging of Aβ plaques” (Eur J Med Chem, 2013)

Assays:
[1] = test system: Heart; assay: Biodistribution in ddY mouse heart at 0.1 to 0.4 uCi, iv after 60 mins by gamma counting; type: ADME, organism-based; conditions: in vivo, 1 h
Method in brief: (§1)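 [125I]ligand (0.1–0.4 µCi) in 100 µL PBS (pH 7.4) containing 30 µL DMSO, injected into the tail vein of ddY mice (5 weeks, 22–25 g). Mice sacrificed at 2, 10, 30 and 60 min. Organs removed, weighed and gamma-counted. Values are % injected dose per gram, except stomach as % dose per organ. Mean (SD) of 3–6 mice per time point.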

[2] = test system: Pancreas; assay: Biodistribution in ddY mouse pancreas at 0.1 to 0.4 uCi, iv after 60 mins by gamma counting; type: ADME, organism-based; conditions: in vivo, 1 h; method in brief: as §1
[3] = test system: Stomach; assay: Biodistribution in ddY mouse stomach assessed per organ at 0.1 to 0.4 uCi, iv after 60 mins by gamma counting; type: ADME, organism-based; conditions: in vivo, 1 h; method in brief: as §1
[4] = test system: Lung; assay: Biodistribution in ddY mouse lung at 0.1 to 0.4 uCi, iv after 60 mins by gamma counting; type: ADME, organism-based; conditions: in vivo, 1 h; method in brief: as §1
[5] = test system: Spleen; assay: Biodistribution in ddY mouse spleen at 0.1 to 0.4 uCi, iv after 60 mins by gamma counting; type: ADME, organism-based; conditions: in vivo, 1 h; method in brief: as §1
[6] = test system: Intestine; assay: Biodistribution in ddY mouse intestine at 0.1 to 0.4 uCi, iv after 60 mins by gamma counting; type: ADME, organism-based; conditions: in vivo, 1 h; method in brief: as §1
[7] = test system: Kidney; assay: Biodistribution in ddY mouse kidney at 0.1 to 0.4 uCi, iv after 60 mins by gamma counting; type: ADME, organism-based; conditions: in vivo, 1 h; method in brief: as §1
[8] = test system: Liver; assay: Biodistribution in ddY mouse liver at 0.1 to 0.4 uCi, iv after 60 mins by gamma counting; type: ADME, organism-based; conditions: in vivo, 1 h; method in brief: as §1
[9] = test system: Brain; assay: Biodistribution in ddY mouse brain at 0.1 to 0.4 uCi, iv after 60 mins by gamma counting; type: ADME, organism-based; conditions: in vivo, 1 h; method in brief: as §1
[10] = test system: Blood; assay: Biodistribution in ddY mouse blood at 0.1 to 0.4 uCi, iv after 60 mins by gamma counting; type: ADME, organism-based; conditions: in vivo, 1 h; method in brief: as §1
[11] = test system: Heart; assay: Biodistribution in ddY mouse heart at 0.1 to 0.4 uCi, iv after 30 mins by gamma counting; type: ADME, organism-based; conditions: in vivo, 0.5 h; method in brief: as §1
[12] = test system: Pancreas; assay: Biodistribution in ddY mouse pancreas at 0.1 to 0.4 uCi, iv after 30 mins by gamma counting; type: ADME, organism-based; conditions: in vivo, 0.5 h; method in brief: as §1
[13] = test system: Stomach; assay: Biodistribution in ddY mouse stomach assessed per organ at 0.1 to 0.4 uCi, iv after 30 mins by gamma counting; type: ADME, organism-based; conditions: in vivo, 0.5 h; method in brief: as §1
[14] = test system: Lung; assay: Biodistribution in ddY mouse lung at 0.1 to 0.4 uCi, iv after 30 mins by gamma counting; type: ADME, organism-based; conditions: in vivo, 0.5 h; method in brief: as §1
[15] = test system: Spleen; assay: Biodistribution in ddY mouse spleen at 0.1 to 0.4 uCi, iv after 30 mins by gamma counting; type: ADME, organism-based; conditions: in vivo, 0.5 h; method in brief: as §1
[16] = test system: Intestine; assay: Biodistribution in ddY mouse intestine at 0.1 to 0.4 uCi, iv after 30 mins by gamma counting; type: ADME, organism-based; conditions: in vivo, 0.5 h; method in brief: as §1
[17] = test system: Kidney; assay: Biodistribution in ddY mouse kidney at 0.1 to 0.4 uCi, iv after 30 mins by gamma counting; type: ADME, organism-based; conditions: in vivo, 0.5 h; method in brief: as §1
[18] = test system: Liver; assay: Biodistribution in ddY mouse liver at 0.1 to 0.4 uCi, iv after 30 mins by gamma counting; type: ADME, organism-based; conditions: in vivo, 0.5 h; method in brief: as §1
[19] = test system: Brain; assay: Biodistribution in ddY mouse brain at 0.1 to 0.4 uCi, iv after 30 mins by gamma counting; type: ADME, organism-based; conditions: in vivo, 0.5 h; method in brief: as §1
[20] = test system: Blood; assay: Biodistribution in ddY mouse blood at 0.1 to 0.4 uCi, iv after 30 mins by gamma counting; type: ADME, organism-based; conditions: in vivo, 0.5 h; method in brief: as §1
[21] = test system: Heart; assay: Biodistribution in ddY mouse heart at 0.1 to 0.4 uCi, iv after 10 mins by gamma counting; type: ADME, organism-based; conditions: in vivo; method in brief: as §1
[22] = test system: Pancreas; assay: Biodistribution in ddY mouse pancreas at 0.1 to 0.4 uCi, iv after 10 mins by gamma counting; type: ADME, organism-based; conditions: in vivo; method in brief: as §1
[23] = test system: Stomach; assay: Biodistribution in ddY mouse stomach assessed per organ at 0.1 to 0.4 uCi, iv after 10 mins by gamma counting; type: ADME, organism-based; conditions: in vivo; method in brief: as §1
[24] = test system: Lung; assay: Biodistribution in ddY mouse lung at 0.1 to 0.4 uCi, iv after 10 mins by gamma counting; type: ADME, organism-based; conditions: in vivo; method in brief: as §1
[25] = test system: Spleen; assay: Biodistribution in ddY mouse spleen at 0.1 to 0.4 uCi, iv after 10 mins by gamma counting; type: ADME, organism-based; conditions: in vivo; method in brief: as §1
[26] = test system: Intestine; assay: Biodistribution in ddY mouse intestine at 0.1 to 0.4 uCi, iv after 10 mins by gamma counting; type: ADME, organism-based; conditions: in vivo; method in brief: as §1
[27] = test system: Liver; assay: Biodistribution in ddY mouse liver at 0.1 to 0.4 uCi, iv after 10 mins by gamma counting; type: ADME, organism-based; conditions: in vivo; method in brief: as §1
[28] = test system: Kidney; assay: Biodistribution in ddY mouse kidney at 0.1 to 0.4 uCi, iv after 10 mins by gamma counting; type: ADME, organism-based; conditions: in vivo; method in brief: as §1
[29] = test system: Brain; assay: Biodistribution in ddY mouse brain at 0.1 to 0.4 uCi, iv after 10 mins by gamma counting; type: ADME, organism-based; conditions: in vivo; method in brief: as §1
[30] = test system: Blood; assay: Biodistribution in ddY mouse blood at 0.1 to 0.4 uCi, iv after 10 mins by gamma counting; type: ADME, organism-based; conditions: in vivo; method in brief: as §1
[31] = test system: Pancreas; assay: Biodistribution in ddY mouse pancreas at 0.1 to 0.4 uCi, iv after 2 mins by gamma counting; type: ADME, organism-based; conditions: in vivo; method in brief: as §1
[32] = test system: Heart; assay: Biodistribution in ddY mouse heart at 0.1 to 0.4 uCi, iv after 2 mins by gamma counting; type: ADME, organism-based; conditions: in vivo; method in brief: as §1
[33] = test system: Stomach; assay: Biodistribution in ddY mouse stomach assessed per organ at 0.1 to 0.4 uCi, iv after 2 mins by gamma counting; type: ADME, organism-based; conditions: in vivo; method in brief: as §1
[34] = test system: Lung; assay: Biodistribution in ddY mouse lung at 0.1 to 0.4 uCi, iv after 2 mins by gamma counting; type: ADME, organism-based; conditions: in vivo; method in brief: as §1
[35] = test system: Intestine; assay: Biodistribution in ddY mouse intestine at 0.1 to 0.4 uCi, iv after 2 mins by gamma counting; type: ADME, organism-based; conditions: in vivo; method in brief: as §1
[36] = test system: Spleen; assay: Biodistribution in ddY mouse spleen at 0.1 to 0.4 uCi, iv after 2 mins by gamma counting; type: ADME, organism-based; conditions: in vivo; method in brief: as §1
[37] = test system: Kidney; assay: Biodistribution in ddY mouse kidney at 0.1 to 0.4 uCi, iv after 2 mins by gamma counting; type: ADME, organism-based; conditions: in vivo; method in brief: as §1
[38] = test system: Liver; assay: Biodistribution in ddY mouse liver at 0.1 to 0.4 uCi, iv after 2 mins by gamma counting; type: ADME, organism-based; conditions: in vivo; method in brief: as §1
[39] = test system: Blood; assay: Biodistribution in ddY mouse blood at 0.1 to 0.4 uCi, iv after 2 mins by gamma counting; type: ADME, organism-based; conditions: in vivo; method in brief: as §1
[40] = test system: Brain; assay: Biodistribution in ddY mouse brain at 0.1 to 0.4 uCi, iv after 2 mins by gamma counting; type: ADME, organism-based; conditions: in vivo; method in brief: as §1
[41] = n-octanol-sodium phosphate buffer partition co-efficient, log D of the compound at pH 7.4 by shake flask method; type: physicochemical
Method in brief: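 Shake-flask partition between n-octanol and sodium phosphate buffer, pH 7.4, shaken 10 min at room temperature, then centrifuged. Weighed 0.5 mL samples of each layer counted. log D from the ratio of cpm per gram of octanol to cpm per gram of buffer; n = 3.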

COc1ccc2nc3cc([125I])ccc3c(N)c2c1
Drug uptake [1]: 0.49 % ID/g | Drug uptake [2]: 0.76 % ID/g | Drug uptake [3]: 1.74 %ID | Drug uptake [4]: 1.4 % ID/g | Drug uptake [5]: 3.28 % ID/g | Drug uptake [6]: 11.2 % ID/g | Drug uptake [7]: 3.58 % ID/g | Drug uptake [8]: 2.84 % ID/g | Drug uptake [9]: 0.19 % ID/g | Drug uptake [10]: 0.49 % ID/g | Drug uptake [11]: 2.26 % ID/g | Drug uptake [12]: 4.98 % ID/g | Drug uptake [13]: 6.66 %ID | Drug uptake [14]: 5.04 % ID/g | Drug uptake [15]: 10.6 % ID/g | Drug uptake [16]: 17.49 % ID/g | Drug uptake [17]: 12.64 % ID/g | Drug uptake [18]: 8.4 % ID/g | Drug uptake [19]: 1.27 % ID/g | Drug uptake [20]: 1.46 % ID/g | Drug uptake [21]: 4.57 % ID/g | Drug uptake [22]: 11.52 % ID/g | Drug uptake [23]: 6.58 %ID | Drug uptake [24]: 14.29 % ID/g | Drug uptake [25]: 14.65 % ID/g | Drug uptake [26]: 14.19 % ID/g | Drug uptake [27]: 14.79 % ID/g | Drug uptake [28]: 22.51 % ID/g | Drug uptake [29]: 3.16 % ID/g | Drug uptake [30]: 2.09 % ID/g | Drug uptake [31]: 4.34 % ID/g | Drug uptake [32]: 4.46 % ID/g | Drug uptake [33]: 0.99 %ID | Drug uptake [34]: 9.91 % ID/g | Drug uptake [35]: 1.86 % ID/g | Drug uptake [36]: 4.7 % ID/g | Drug uptake [37]: 9.81 % ID/g | Drug uptake [38]: 6.24 % ID/g | Drug uptake [39]: 1.15 % ID/g | Drug uptake [40]: 1.35 % ID/g | logD [41]: 2.13
